Experimental data gathered from unrelated publications.
Compare with care: the assays were run in different laboratories.
SLC6A3: Sodium-dependent dopamine transporter (SLC6A3, Homo sapiens, UniProt Q01959)
PDE10A: cAMP and cAMP-inhibited cGMP 3',5'-cyclic phosphodiesterase 10A (PDE10A, Homo sapiens, UniProt Q9Y233)

Structure (SMILES) | target | read-out | action | method | cells | concentration | inhibition [%]
N#CC[C@@]12C[C@@H]1[C@@H](n1cnc3c(NCc4cccc(Cl)c4)nc(C#Cc4ccc(Cl)s4)nc31)[C@H](O)[C@@H]2O | SLC6A3 | ligand displacement |  | radioligand |  | 10 µM | 89
COc1ccc2nccc(Cc3cccc(-c4cnn(C5COC5)c4)c3)c2c1 | PDE10A | enzyme activity | inhibitor | FP |  | 0.1 µM | 3
NC/C(=C\F)COc1cccc(Cn2c(=S)[nH]c(=O)c3[nH]cnc32)c1 | Sodium- and chloride-dependent GABA transporter 1 (Slc6a1, Rattus norvegicus, UniProt P23978) | ligand displacement |  | radioligand |  | 10 µM | < 50
c1ccc(-c2cccc(Cc3ncnc4ccccc34)c2)cc1 | PDE10A | enzyme activity | inhibitor | FP |  | 0.1 µM | 0
Cc1cc(O)c(-c2ccc([C@@H](C)CN(C)C)cc2)c2c1[nH]c(=O)c1sccc12 | Serine/threonine-protein kinase D1 (PRKD1, Homo sapiens, UniProt Q15139) | enzyme activity | inhibitor |  |  | 0.1 µM | -0.107
N#CC[C@@]12C[C@@H]1[C@@H](n1cnc3c(Nc4ccccc4)nc(C#Cc4ccc(Cl)s4)nc31)[C@H](O)[C@@H]2O | SLC6A3 | ligand displacement |  | radioligand |  | 10 µM | 18
C#Cc1cc(-c2cc(Nc3nc(N[C@@H](C)c4ccc(F)cn4)ncc3Cl)n[nH]2)ccc1C=O | Mitogen-activated protein kinase 15 (MAPK15, Homo sapiens, UniProt Q8TD08) | enzyme activity | inhibitor |  |  | 0.2 µM | 11.5
CCOC(=O)[C@@]12C[C@@H]1[C@@H](n1cnc3c(NCCCCCc4ccccc4)nc(C#Cc4ccccc4)nc31)[C@H](O)[C@@H]2O | SLC6A3 | transporter uptake | inhibitor | radiometric | HEK293 | 10 µM | 9
COc1ccc(Cc2nccc3cc(C4COC4)ccc23)cc1OC | PDE10A | enzyme activity | inhibitor | FP |  | 0.1 µM | 0
